Results from ChEMBL document CHEMBL1136012, “Synthesis and structure-activity relationships of novel 7-substituted 1,4-dihydro-4-oxo-1-(2-thiazolyl)-1,8-naphthyridine-3-carboxylic acids as antitumor agents. Part 1” (J Med Chem, 2002).

Columns and labels:
P388 [1] = assay: Cytotoxic activity of compound against Murine P388 Leukemia; assay type: functional, cell-based, Mus musculus
Procedure, shortened: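 Murine P388 cells were cultured in EMEM with 10% FBS, 2 mM glutamine, 50 units/mL penicillin and 50 μg/mL streptomycin. They were seeded at (1–2) × 10^4 cells/mL without preincubation and exposed to varying concentrations for 72 h at 37 °C, 5% CO2. MTT was then added for 4 h, formazan dissolved in DMSO and read at 570/690 nm.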

P388 [2] = assay: […] antitumor activity of compound against P388 leukemia cells at a dose of 50 mg/kg; assay type: functional, Mus musculus
Procedure, shortened: (§1)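 In vivo study: BDF1 mice received 10^6 P388 leukemia cells ip as diluted ascites fluid. Test compounds were suspended in 0.4% CMC and given ip on days 1 and 5 after implantation, with seven mice per group. The endpoint is T/C% = median survival time of the treated group / median survival time of controls × 100.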

P388 [3] = assay: […] antitumor activity of compound against P388 leukemia cells at a dose of 3.13 mg/kg; assay type: functional, Mus musculus; procedure, shortened: as §1
P388 [4] = assay: In vitro antitumor activity of compound against P388 leukemia cells at a dose of […] mg/kg; assay type: functional, Mus musculus; parameters: concentration or dose not given beside the values
A-427 = assay: Cytotoxic activity of compound against A-427 lung human tumor cell line; assay type: functional, cell-based
Procedure, shortened: (§2)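 Cells were kept in EMEM with 10% FBS, 2 mM glutamine, NEAA and 1 mM sodium pyruvate. They were seeded at (1–2) × 10^4 cells/mL and preincubated for 24 h. They were then exposed to graded concentrations for 72 h at 37 °C in 5% CO2. MTT was added for a further 4 h and the formazan dissolved in DMSO, with absorbance at 570/690 nm.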

DNA topoisomerase II = DNA topoisomerase II (Homo sapiens, UniProt P11388+Q02880); assay: Inhibitory activity in a DNA cleavage assay using HeLa DNA topoisomerase II yielding its effective concentration; assay type: protein assay
G-361 = assay: Cytotoxic activity of compound against G-361 melanoma human tumor cell line; assay type: functional, cell-based
Procedure, shortened: (§3)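 Culture was in McCoy's 5A with 10% FBS. Cells were seeded at (1–2) × 10^4 cells/mL, preincubated for 24 h, then incubated with various concentrations for 72 h at 37 °C under 5% CO2. MTT was added for 4 h and the formazan dissolved in DMSO, with A570 read against 690 nm.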

[5] = Cytotoxic activity of compound against SCaBER bladder squamous human tumor cell line; assay type: functional, cell-based; procedure, shortened: as §2
HT-29 = assay: Cytotoxic activity of compound against HT-29 colon human tumor cell line; assay type: functional, cell-based; procedure, shortened: as §3
SK-OV-3 = assay: Cytotoxic activity of compound against SK-OV-3 ovary human tumor cell line; assay type: functional, cell-based; details: SK-OV-3, Female gonad
Procedure, shortened: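 SK-OV-3 cells were maintained in McCoy's 5A with 15% FBS. After seeding at (1–2) × 10^4 cells/mL and 24 h preincubation, wells received graded concentrations for 72 h at 37 °C, 5% CO2. A 4 h MTT incubation followed, with DMSO solubilization and absorbance at 570/690 nm.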

[6] = Cytotoxic activity of compound against AZ-521 stomach human tumor cell line; assay type: functional
Procedure, shortened: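 AZ-521 cells were grown in EMEM with 10% FBS, 2 mM glutamine and NEAA. They were plated at (1–2) × 10^4 cells/mL and preincubated for 24 h, then treated with a range of concentrations for 72 h at 37 °C, 5% CO2. After a 4 h MTT step, the formazan was dissolved in DMSO and read at 570 nm (reference 690 nm).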

P388 [7] = assay: […] antitumor activity of compound against P388 leukemia cells at a dose of 6.25 mg/kg; assay type: functional; details: Mus musculus; procedure, shortened: as §1
[8] = Mus musculus, P388, read-out: IC50

With `C[C@@H]1CN(c2nc3c(cc2F)c(=O)c(C(=O)O)cn3-c2nccs2)C[C@@H]1N.Cl` the IC50 (P388 [1]; [8]) was 0.057 µg/mL.

For `Cl.NC1CCN(c2nc3c(cc2F)c(=O)c(C(=O)O)cn3-c2ccccc2)C1` (configuration not stated), the IC50 (P388 [1]; [8]) was 2.4 µg/mL.

With `Cl.NC1CCN(c2cc3c(cc2F)c(=O)c(C(=O)O)cn3-c2nccs2)C1` (configuration not stated) the IC50 (P388 [1]; [8]) was > 10 µg/mL.

With `Cl.N[C@@H]1CCN(c2nc3c(cc2F)c(=O)c(C(=O)O)cn3-c2nccs2)C1` the IC50 (P388 [1]; [8]) was 0.016 µg/mL.

With `C[C@H]1CN(c2nc3c(cc2F)c(=O)c(C(=O)O)cn3-c2nccs2)C[C@@H]1N.Cl` the T/C (P388 [2]) was 238%, the IC50 (P388 [1]; [8]) was 0.011 µg/mL and the T/C (P388 [3]) was 138%. For the same compound, the T/C (P388 [4]) was 175%.

With `Cl.O=C(O)c1cn(-c2nccs2)c2nc(N3C[C@@H]4CCCN[C@@H]4C3)c(F)cc2c1=O` the IC50 (P388 [1]; [8]) was 0.304 µg/mL.

`CN1CC=C2CN(c3nc4c(cc3F)c(=O)c(C(=O)O)cn4-c3nccs3)CC21.Cl` (configuration not stated) showed an IC50 (P388 [1]; [8]) of 0.038 µg/mL.

With `Cl.O=C(O)c1cn(-c2nccs2)c2nc(N3CC4NCCOC4C3)c(F)cc2c1=O` (configuration not stated) the IC50 (P388 [1]; [8]) was > 1 µg/mL.

Work on `Cl.NC1CCN(c2nc3c(cc2F)c(=O)c(C(=O)O)cn3-c2cccs2)C1` (configuration not stated) yielded an IC50 (P388 [1]; [8]) of 1.2 µg/mL.

With `Cl.NC1CCN(c2nc3c(cc2F)c(=O)c(C(=O)O)nn3-c2nccs2)C1` (configuration not stated) the IC50 (P388 [1]; [8]) was > 10 µg/mL.

In the case of `Cl.O=C(O)c1cn(-c2nccs2)c2nc(O)c(F)cc2c1=O`, the IC50 (P388 [1]; [8]) is reported as > 10 µg/mL.

Work on `Cl.NCC1CN(c2nc3c(cc2F)c(=O)c(C(=O)O)cn3-c2nccs2)C[C@H]1Cl` (some centres not stated) yielded an IC50 (P388 [1]; [8]) of 0.156 µg/mL.

Work on `Cl.NC1CCN(c2ncc3c(=O)c(C(=O)O)cn(-c4nccs4)c3n2)C1` (configuration not stated) yielded an IC50 (P388 [1]; [8]) of 0.047 µg/mL.

In the case of `Cl.O=C(O)c1cn(-c2nccs2)c2nc(-n3ccnc3)c(F)cc2c1=O`, the IC50 (P388 [1]; [8]) is reported as > 10 µg/mL.

Compound `COc1cnc(-n2cc(C(=O)O)c(=O)c3cc(F)c(N4CCC(N)C4)nc32)s1.Cl` (configuration not stated) has an IC50 (P388 [1]; [8]) of 0.35 µg/mL.

`Cc1cc(-n2cc(C(=O)O)c(=O)c3cc(F)c(N4CCC(N)C4)nc32)on1.Cl` (configuration not stated) gave an IC50 (P388 [1]; [8]) of 0.58 µg/mL.

In the case of `Cl.NCC1=CCN(c2nc3c(cc2F)c(=O)c(C(=O)O)cn3-c2nccs2)C1`, the IC50 (P388 [1]; [8]) is reported as 0.084 µg/mL.

In the case of `Cl.NC1CCN(c2nc3c(cc2F)c(=O)c(C(=O)O)cn3-c2nccs2)C1` (configuration not stated), the T/C (P388 [2]) is reported as >375%, the IC50 (A-427) is reported as 0.22 µg/mL and the IC50 (DNA topoisomerase II) is reported as > 200 µg/mL. It also gave an IC50 (G-361) of 0.39 µg/mL, an IC50 [5] of 0.34 µg/mL and an IC50 (HT-29) of 1.2 µg/mL. It also gave an IC50 (P388 [1]; [8]) of 0.021 µg/mL, an IC50 (SK-OV-3) of 0.93 µg/mL and a T/C (P388 [3]) of 150%. The T/C (P388 [4]) was 213% and the IC50 [6] was 0.35 µg/mL.

With `Cl.NC1CCN(c2nc3c(cc2F)c(=O)c(C(=O)O)cn3-c2ccccn2)C1` (configuration not stated) the IC50 (P388 [1]; [8]) was > 10 µg/mL.

Compound `CO[C@@H]1CN(c2nc3c(cc2F)c(=O)c(C(=O)O)cn3-c2nccs2)C[C@H]1N.Cl` has an IC50 (P388 [1]; [8]) of 0.068 µg/mL.

In the case of `Cc1nc(-n2cc(C(=O)O)c(=O)c3cc(F)c(N4CCC(N)C4)nc32)sc1C.Cl` (configuration not stated), the IC50 (P388 [1]; [8]) is reported as 0.18 µg/mL.

`Cc1csc(-n2cc(C(=O)O)c(=O)c3cc(F)c(N4CCC(N)C4)nc32)n1.Cl` (configuration not stated) gave an IC50 (P388 [1]; [8]) of 0.051 µg/mL.

With `Cl.NC1(CO)CCN(c2nc3c(cc2F)c(=O)c(C(=O)O)cn3-c2nccs2)C1` (configuration not stated) the IC50 (P388 [1]; [8]) was 0.084 µg/mL.

In the case of `CC1(N)CCN(c2nc3c(cc2F)c(=O)c(C(=O)O)cn3-c2nccs2)C1.Cl` (configuration not stated), the T/C (P388 [2]) is reported as >375%, the IC50 (P388 [1]; [8]) is reported as 0.026 µg/mL and the T/C (P388 [3]) is reported as 138%. For the same compound, the T/C (P388 [4]) was 213%.

For `Cl.N[C@H]1CN(c2nc3c(cc2F)c(=O)c(C(=O)O)cn3-c2nccs2)C[C@@H]1O`, the IC50 (P388 [1]; [8]) was 2.09 µg/mL.

CISPLATIN [listing 1 of 2 here] gave an IC50 (P388 [1]; p388) of 0.011 µg/mL.

In the case of `Cl.NC1CCN(c2nc3c(cc2F)c(=O)c(C(=O)O)cn3Cc2nccs2)C1` (configuration not stated), the IC50 (P388 [1]; [8]) is reported as > 10 µg/mL.

`Cl.O=C(O)c1cn(-c2nccs2)c2nc(N3CCSCC3)c(F)cc2c1=O` showed an IC50 (P388 [1]; [8]) of 1.74 µg/mL.

With `Cl.O=C(O)c1cn(-c2nccs2)c2nc(N3CC[C@H](O)C3)c(F)cc2c1=O` the IC50 (P388 [1]; [8]) was 0.02 µg/mL.

Work on CISPLATIN [listing 2 of 2 here] yielded a T/C (P388 [7]) of 290% and a T/C (P388 [3]; Mus musculus) of 239%.
